PP5 inh = inhibitors of human protein phosphatase 5 (PP5). purified PP5c, OMFP substrate fluorescence. actives 0.18% (n = 320,000). inhibition, % at 6.7 µM;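 active = inhibition above the campaign's mean inhibition across all tested compounds plus 3 SD, cut at about 9.5% in these data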;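 also: 0% = DMSO only and 100% = 100 µM cantharidin control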
GASC-1 inh = human JMJD2C demethylase inhibition. Q9H3R0. GST-JMJD2C(1-420) H3K9me3 demethylation, DELFIA europium. inhibition, % at 2.35 µM. actives 0.069% (n = 330,000). AID 2099;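 active = more than half of a compound's replicate wells show inhibition beyond 50%, single wells judged on their own value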;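 also: signal counts dimethyl H3K9 product captured on neutravidin plate; 0% = median of DMSO wells and 100% = 0.3 times that DMSO median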
Target sequence (Q9H3R0 1-420 limits assumed): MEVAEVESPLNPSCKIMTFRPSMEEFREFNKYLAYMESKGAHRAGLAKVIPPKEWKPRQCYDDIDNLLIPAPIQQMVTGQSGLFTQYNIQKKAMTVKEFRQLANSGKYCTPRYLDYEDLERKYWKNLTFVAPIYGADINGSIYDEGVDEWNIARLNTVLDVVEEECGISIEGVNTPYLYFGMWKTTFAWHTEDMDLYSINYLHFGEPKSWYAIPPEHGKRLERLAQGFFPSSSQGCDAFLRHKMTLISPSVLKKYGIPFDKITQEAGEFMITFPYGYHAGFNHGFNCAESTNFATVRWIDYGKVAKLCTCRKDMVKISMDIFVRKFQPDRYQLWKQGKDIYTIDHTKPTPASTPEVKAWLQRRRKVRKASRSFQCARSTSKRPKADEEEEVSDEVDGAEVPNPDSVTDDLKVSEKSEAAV
T cruzi inh = blocks replication of Trypanosoma cruzi; T. cruzi beta-gal in NIH3T3, luminescence, 90 h; inhibition, % (concentration not given with the values); actives 1.4% (n = 300,000); AID 1885;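 active = mean inhibition across valid replicates above about 55%, limit read from the data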;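 also: signal also drops with host cell toxicity which is not excluded here; 0% = plate median of DMSO wells and 100% = zero luminescence signal; higher percent means less beta-gal luminescence so fewer parasites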
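Incubation – ≥90 h infection period, 3 h prior cell attachment · System – NIH/3T3 fibroblasts plus reporter T. cruzi · Doses – compound pinned at 50 nL/well, DMSO · Read-out basis – percent inhibition of parasite-derived β-gal signal · Signal – luminescent β-galactosidase signal after 60 min lysis · Also added – 5000 T. cruzi trypomastigotes/well · Medium – Low-serum DMEM with 2% FBS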
p-CIP stab down = p/CIP protein destabilization | decrease of EGFP signal, % at 10 µM | AID 1984 | F442A p/CIP-EGFP cells, EGFP fluorescence, 16 h | actives 0.01% (n = 290,000);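 active = EGFP signal decrease of at least 30% at 10 µM or well 3 SD below plate mean, unless failing retest; inactive = the rest, including hits failing retest or dose response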
CTSL1 counter = counter-screen for PFM18AAP inhibitors: inhibitors of F. hepatica cathepsin L1; recombinant F. hepatica cathepsin L1, Z-Leu-Arg-MCA fluorescence; inhibition, % at 5.96 µM; actives 0.49% (n = 300,000);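 active = inhibition above the mean of all tested compounds plus 3 SD, set per screening campaign, cut at about 17% in these data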;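 also: 0% = plate median of test compound wells and 100% = 1 µM Z-Phe-Ala-diazomethylketone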
H9c2 protect = modulators protecting cardiomyocytes from myocardial damage | H9c2 cardiomyocytes, H2O2 injury protection, ATPLite, 2 h | protection from H2O2 cell death, % at 20 µM | actives 0.63% (n = 360,000);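 active = compounds giving at least 50% protection of heart cells from peroxide-induced death in the single-dose screen, raw or plate-pattern-corrected value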;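 also: 0% = DMSO wells with peroxide and 100% = DMSO wells without peroxide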
An asterisk follows results filed as active; . = not tested or not shown; ! = repeats disagree. Only some compounds are listed: those with a hit (about 2.4% of all), similar ones and a draw of the others.

SMILES	PP5 inh	GASC-1 inh	T cruzi inh	p-CIP stab down	CTSL1 counter	H9c2 protect
COc1ccc(CNC(=O)CCNS(=O)(=O)c2cc(Br)cnc2N)cc1	1	-1	-5	0	-6	-3
CC1=CC(C)(C)Nc2ccc(OS(=O)(=O)c3ccc(C)cc3)cc21	3	-4	53	-12	-1	-16
CCOc1ccc(CC(=O)Nc2c(C(N)=O)oc3ccc(Br)cc23)cc1OCC	-1	2	-25	-14	4	78*
CC(C)COP(=O)(OCC(C)C)C(Nc1ccccc1)c1ccc2c(c1)OCO2 (configuration not stated)	5	-2	21	-5	4	67*
O=c1c(O)c(-c2ccc(O)c(O)c2)oc2cc(O)cc(O)c12	-2	-52	-36	-20	0	95*
O=C(Nc1cccc(NC(=O)c2ccc(-c3ccc(Br)cc3)o2)c1)c1ccccc1	3	0	13	-12	1	12
c1ccc(COc2cccc(CNCc3ccccn3)c2)cc1	6	23	-3	-18	-4	1
CCC12CCC3c4ccc(O)cc4CCC3C1CC(O)C2O (configuration not stated)	.	.	.	.	.	1
CC(=O)c1ccc(-c2cnc3c(NC=O)cc(-c4cccc(C(=O)N(C)C)c4)cn23)cc1	.	.	.	.	.	76*
O=C(c1ccc(Br)o1)N1CCN(c2ccc3nnc(-c4ccc(F)cc4)n3n2)CC1	2	-2	30	-13	-2	52*
Clc1cccc(CNc2nc(-c3cccnc3)nc3ccccc23)c1	.	.	63*	-4	.	-2
O=C(Nc1ccc(Br)cc1)c1cccc2c1C(=O)N(C1CCCCC1)C2	-1	-6	-11	-2	2	-6
COc1cc(-c2cc(NC=O)c3ncc(-c4cccc(C(F)(F)F)c4)n3c2)cc(OC)c1OC	.	.	.	.	.	59*
CCCOc1ccc(C(=O)Nc2ccc(S(=O)(=O)N3CCN(C)CC3)cc2)cc1	0	2	4	-11	5	-6
CCCN1CCCc2cc(CN)ccc21	4	3	89*	-41	15	-20
O=C1C2C3C=CC(C3)C2C(=O)N1CNc1ccc(O)cc1 (configuration not stated)	7	-2	-4	3	71*	.
CC1CCCC(NC(=S)NC(=O)c2ccco2)C1C (configuration not stated)	.	1	.	.	.	-12
O=C(CCC1CCCN(Cc2ccc3c(c2)OCCO3)C1)NCc1ccccc1F (configuration not stated)	2	-3	49	1	0	5
CN(C)CCCN(C(=O)c1ccco1)c1nc2c(F)cc(F)cc2s1	2	1	57*	11	8	12
COc1ccc(NC(=O)CCl)cn1	1	4	-8	-11	17*	.
O=C(Cn1[nH]c(=O)c2ccccc2c1=O)NCC1COc2ccccc2O1 (configuration not stated)	0	2	.	.	.	57*
CN(C)CCCN(C(=O)c1cc2cc([N+](=O)[O-])ccc2s1)c1nc2cc3c(cc2s1)OCCO3	1	-11	63*	.	2	-19
CCOC(=O)C1=C(CC)Nc2ccccc2N=C1NC(=O)c1ccc(S(=O)(=O)N(C)C)cc1	-4	5	2	-4	6	81*
C/C(=N\OCC(=O)OCC(=O)NC(=O)c1ccc(OC(F)F)cc1)c1ccc2c(c1)OCO2	0	-6	-9	.	-12	-3
Cc1ccnc(Nc2nc(-c3ccc(O)c(O)c3)cs2)c1	4	-80	-21	-3	5	60*
SMILES	PP5 inh	GASC-1 inh	T cruzi inh	p-CIP stab down	CTSL1 counter	H9c2 protect
Cc1ccc2[nH]c(=O)c(CN(Cc3ccco3)S(=O)(=O)c3c(C)ccc4nsnc34)cc2c1	1	8	32	-6	1	50*
CCN(CC)S(=O)(=O)c1cccc(C(=O)N/N=C(\C)c2ccc(O)cc2O)c1	-3	6	64*	-8	0	48
Cc1ccc(NC(=O)CCCCCN2C(=O)[C@@H]3Cc4ccccc4CN3C2=O)c(Cl)c1	6	-3	6	4	-3	-2
C/C(=N\NS(=O)(=O)c1c(C)cc(C)cc1C)c1ccncc1	3	5	-5	-10	-4	-3
O=C(COC(=O)[C@H](Cc1ccccc1)N1C(=O)c2ccccc2C1=O)Nc1ccc2c(c1)OCO2	3	4	5	-12	23*	-22
O=c1c2ccccc2nc(-c2ccco2)n1Cc1ccccc1	2	-25	4	-1	2	-2
O=C(Nc1cccc(-c2cnc3ccccc3n2)c1)c1cccc(NC(=O)c2ccco2)c1	3	5	26	-37	3	61*
CC(NC(=O)CN1C(=O)NC2(CCc3ccccc32)C1=O)c1ccccc1 (configuration not stated)	-2	.	.	.	.	-3
O=C(O)c1ccccc1N=Cc1c(O)n(-c2nccs2)c(=O)c2ccccc12	-2	12	14	-4	4	2
CC(C)OCCCn1c(=N)c(C(N)=S)cc2c(=O)n3ccccc3nc21	0	10	69*	-29	1	43
CC(C)(C)n1nnnc1C(c1cccc(C#N)c1)N1CCC(Cc2ccccc2)CC1 (configuration not stated)	1	-5	81*	2	0	-3
COc1ccc(NC(=S)NC(NC(=O)c2ccccc2Cl)C(Cl)(Cl)Cl)c([N+](=O)[O-])c1 (configuration not stated)	3	14	12	-2	0	-13
O=C(/C=C/c1cc[n+](CC(=O)c2ccc3cccc4c3c2CC4)cc1)c1ccc2cccc3c2c1CC3	12*	4	63*	-21	10	-13
CCOC1=C2CN(S(=O)(=O)c3ccc(C)cc3)[C@@H](c3cccs3)C[C@H]2[C@H]2C(=O)N(c3ccccc3)C(=O)[C@H]2C1	.	.	.	.	.	1
CCOC(=O)c1cc(-c2ccc(OC)cc2)n(CCC(=O)NC2CCN(Cc3ccccc3)CC2)c1C	-2	1	45	4	2	5
CCS(=O)(=O)c1ncc(Cl)c(C(=O)Nc2ccc(S(=O)(=O)N3CCCC(C)C3)cc2)n1 (configuration not stated)	3	3	56*	-24	-1	-17
CCn1c(=O)c(C(=O)NCc2ccccc2)c(O)c2ccccc21	-2	21	0	-9	-3	14
Cc1ccc(-c2cc(C(F)F)nc(NCc3cccs3)n2)cc1	-1	-2	11	-8	5	-12
COc1ccc(COc2cc(-c3cccc(OC)c3)nc3ccc(NC(C)=O)cc23)cc1	4	-6	68*	-5	2	36

Screening data deposited in PubChem by several laboratories.
